Data reported in ChEMBL document CHEMBL1255185, “Substituted 4-amino-1H-pyrazolo[3,4-d]pyrimidines as multi-targeted inhibitors of insulin-like growth factor-1 receptor (IGF1R) and members of ErbB-family receptor kinases” (Bioorg Med Chem Lett, 2010).

The molecules below were run against Receptor tyrosine-protein kinase erbB-2 (Homo sapiens, UniProt P04626) (assay: Inhibition of ErbB2).
Receptor tyrosine-protein kinase erbB-2, sequence (P04626 whole entry): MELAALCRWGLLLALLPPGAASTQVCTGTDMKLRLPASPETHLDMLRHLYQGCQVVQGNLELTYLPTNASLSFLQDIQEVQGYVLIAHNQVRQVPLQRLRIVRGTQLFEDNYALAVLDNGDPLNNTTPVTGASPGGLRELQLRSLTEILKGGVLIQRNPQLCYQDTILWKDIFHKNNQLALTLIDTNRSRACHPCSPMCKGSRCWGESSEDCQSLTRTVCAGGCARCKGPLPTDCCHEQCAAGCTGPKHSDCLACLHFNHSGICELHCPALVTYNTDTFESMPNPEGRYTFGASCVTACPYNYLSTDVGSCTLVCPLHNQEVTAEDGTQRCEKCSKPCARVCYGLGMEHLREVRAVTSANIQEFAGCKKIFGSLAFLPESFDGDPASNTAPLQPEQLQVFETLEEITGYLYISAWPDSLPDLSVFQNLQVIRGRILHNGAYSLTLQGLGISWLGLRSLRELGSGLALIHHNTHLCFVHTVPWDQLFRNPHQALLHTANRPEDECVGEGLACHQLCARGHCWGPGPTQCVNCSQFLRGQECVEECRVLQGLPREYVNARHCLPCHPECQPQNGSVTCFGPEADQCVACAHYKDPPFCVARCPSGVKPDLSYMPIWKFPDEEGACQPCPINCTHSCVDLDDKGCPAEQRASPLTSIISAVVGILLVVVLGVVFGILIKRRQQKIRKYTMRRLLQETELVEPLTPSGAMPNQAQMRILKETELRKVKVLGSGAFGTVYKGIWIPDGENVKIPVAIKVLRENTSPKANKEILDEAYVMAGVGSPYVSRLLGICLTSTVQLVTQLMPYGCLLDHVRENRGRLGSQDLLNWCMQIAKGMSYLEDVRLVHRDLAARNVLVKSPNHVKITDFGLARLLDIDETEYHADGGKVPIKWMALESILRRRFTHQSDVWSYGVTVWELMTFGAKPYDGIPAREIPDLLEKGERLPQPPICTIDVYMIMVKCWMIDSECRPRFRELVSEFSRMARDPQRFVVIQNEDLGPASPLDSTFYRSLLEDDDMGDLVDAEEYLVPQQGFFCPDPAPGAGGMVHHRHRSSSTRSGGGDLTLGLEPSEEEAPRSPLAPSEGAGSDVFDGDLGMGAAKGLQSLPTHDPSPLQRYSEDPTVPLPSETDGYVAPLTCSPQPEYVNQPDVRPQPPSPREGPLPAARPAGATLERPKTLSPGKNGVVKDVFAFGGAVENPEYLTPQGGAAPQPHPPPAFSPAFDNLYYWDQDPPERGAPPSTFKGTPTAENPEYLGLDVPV

| Structure (SMILES) | IC50 [nM] |
| --- | --- |
| CN(C)C(=O)CN1CCN([C@H]2CC[C@H](n3nc(-c4ccc(Nc5nc6cccc(Cl)c6o5)cc4)c4c(N)ncnc43)CC2)CC1 | 21.5 |
| CC(C)N1CCN([C@H]2CC[C@H](n3nc(-c4ccc(Nc5nc6cccc(Cl)c6o5)cc4)c4c(N)ncnc43)CC2)CC1 | 9.8 |
| COCCCN1CCC(N2CCC(n3nc(-c4ccc(Nc5nc6cccc(Cl)c6o5)cc4)c4c(N)ncnc43)CC2)CC1 | 13.8 |

The remaining molecules from weak to strong by IC50, led by results:

| IC50 [nM] | Structure (SMILES) |
| --- | --- |
| 397 | COCCCN1CCN([C@H]2CC[C@@H](n3nc(-c4ccc(Nc5nc6cccc(Cl)c6o5)cc4)c4c(N)ncnc43)CC2)CC1 |
| 200 | CN1CCN([C@H]2CC[C@@H](n3nc(-c4ccc(Nc5nc6cccc(Cl)c6o5)cc4)c4c(N)ncnc43)CC2)CC1 |
| 29 | CN1CCN([C@H]2CC[C@H](n3nc(-c4ccc(Nc5nc6cccc(Cl)c6o5)c(Cl)c4)c4c(N)ncnc43)CC2)CC1 |
| 21.5 | COCCCN1CCN([C@H]2CC[C@H](n3nc(-c4ccc(Nc5nc6cccc(Cl)c6o5)cc4)c4c(N)ncnc43)CC2)CC1 |

Each molecule was assayed against Epidermal growth factor receptor (Homo sapiens, UniProt P04626+P00533+Q15303+P21860) (assay: Inhibition of EGFR L858 mutant).
Type: protein assay
How it was run: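 Kinase inhibition was measured in a homogeneous time-resolved fluorescence assay. The EGFR enzyme construct carries the L858R activating mutation.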

| Structure (SMILES) | IC50 [nM] |
| --- | --- |
| CN(C)C(=O)CN1CCN([C@H]2CC[C@H](n3nc(-c4ccc(Nc5nc6cccc(Cl)c6o5)cc4)c4c(N)ncnc43)CC2)CC1 | 1840 |
| CC(C)N1CCN([C@H]2CC[C@H](n3nc(-c4ccc(Nc5nc6cccc(Cl)c6o5)cc4)c4c(N)ncnc43)CC2)CC1 | 53.7 |
| COCCCN1CCC(N2CCC(n3nc(-c4ccc(Nc5nc6cccc(Cl)c6o5)cc4)c4c(N)ncnc43)CC2)CC1 | 264 |

Next, values leading:

| IC50 [nM] | Structure (SMILES) |
| --- | --- |
| 874 | COCCCN1CCN([C@H]2CC[C@@H](n3nc(-c4ccc(Nc5nc6cccc(Cl)c6o5)cc4)c4c(N)ncnc43)CC2)CC1 |
| 393 | CN1CCN([C@H]2CC[C@@H](n3nc(-c4ccc(Nc5nc6cccc(Cl)c6o5)cc4)c4c(N)ncnc43)CC2)CC1 |
| 63 | CN1CCN([C@H]2CC[C@H](n3nc(-c4ccc(Nc5nc6cccc(Cl)c6o5)c(Cl)c4)c4c(N)ncnc43)CC2)CC1 |
| 108 | COCCCN1CCN([C@H]2CC[C@H](n3nc(-c4ccc(Nc5nc6cccc(Cl)c6o5)cc4)c4c(N)ncnc43)CC2)CC1 |

What follows are molecules tested against Insulin-like growth factor 1 receptor (Homo sapiens, UniProt P08069) (assay: Inhibition of IGF1R).
Insulin-like growth factor 1 receptor, sequence (P08069 31-736 limits assumed): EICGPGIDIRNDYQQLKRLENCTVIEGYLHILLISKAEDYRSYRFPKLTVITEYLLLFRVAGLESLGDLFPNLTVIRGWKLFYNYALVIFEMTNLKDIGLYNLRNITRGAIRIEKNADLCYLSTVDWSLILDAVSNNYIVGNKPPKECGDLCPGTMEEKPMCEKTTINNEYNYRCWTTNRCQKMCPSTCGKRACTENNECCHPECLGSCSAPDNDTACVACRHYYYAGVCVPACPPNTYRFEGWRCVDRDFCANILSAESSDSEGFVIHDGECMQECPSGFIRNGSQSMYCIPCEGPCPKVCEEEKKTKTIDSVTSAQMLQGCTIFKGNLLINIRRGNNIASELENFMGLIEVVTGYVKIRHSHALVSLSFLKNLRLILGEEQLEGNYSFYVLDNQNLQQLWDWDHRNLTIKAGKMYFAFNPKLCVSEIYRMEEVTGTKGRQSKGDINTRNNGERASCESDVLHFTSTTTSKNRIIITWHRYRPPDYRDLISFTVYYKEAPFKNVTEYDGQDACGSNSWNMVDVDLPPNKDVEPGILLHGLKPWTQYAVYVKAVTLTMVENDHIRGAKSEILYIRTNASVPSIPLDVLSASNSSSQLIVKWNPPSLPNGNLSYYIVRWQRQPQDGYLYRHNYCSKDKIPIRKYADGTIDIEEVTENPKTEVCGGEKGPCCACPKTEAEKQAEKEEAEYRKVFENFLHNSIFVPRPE
Insulin-like growth factor 1 receptor, sequence (P08069 741-1367 limits assumed): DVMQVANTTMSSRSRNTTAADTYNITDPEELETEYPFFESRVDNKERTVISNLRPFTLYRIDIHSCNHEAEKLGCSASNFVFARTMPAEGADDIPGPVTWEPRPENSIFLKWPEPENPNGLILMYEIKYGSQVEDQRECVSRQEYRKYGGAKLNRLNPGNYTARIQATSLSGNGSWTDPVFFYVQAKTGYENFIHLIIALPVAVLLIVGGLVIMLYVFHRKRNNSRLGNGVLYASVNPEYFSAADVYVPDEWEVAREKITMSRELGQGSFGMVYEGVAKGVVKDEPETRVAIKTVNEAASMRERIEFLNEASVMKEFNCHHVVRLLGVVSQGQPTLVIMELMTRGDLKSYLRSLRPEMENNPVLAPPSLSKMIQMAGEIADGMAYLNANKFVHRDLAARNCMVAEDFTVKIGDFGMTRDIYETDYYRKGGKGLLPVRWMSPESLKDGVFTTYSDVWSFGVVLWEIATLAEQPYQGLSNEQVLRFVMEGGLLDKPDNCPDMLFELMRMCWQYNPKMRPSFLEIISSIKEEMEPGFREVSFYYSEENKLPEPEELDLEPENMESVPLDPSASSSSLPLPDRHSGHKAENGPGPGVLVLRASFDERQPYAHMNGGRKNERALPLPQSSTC

| Structure (SMILES) | IC50 [nM] |
| --- | --- |
| CN(C)C(=O)CN1CCN([C@H]2CC[C@H](n3nc(-c4ccc(Nc5nc6cccc(Cl)c6o5)cc4)c4c(N)ncnc43)CC2)CC1 | 126 |
| CC(C)N1CCN([C@H]2CC[C@H](n3nc(-c4ccc(Nc5nc6cccc(Cl)c6o5)cc4)c4c(N)ncnc43)CC2)CC1 | 45.1 |
| COCCCN1CCC(N2CCC(n3nc(-c4ccc(Nc5nc6cccc(Cl)c6o5)cc4)c4c(N)ncnc43)CC2)CC1 | 283 |

The remaining lines, values ahead:

| IC50 [nM] | Structure (SMILES) |
| --- | --- |
| 424 | COCCCN1CCN([C@H]2CC[C@@H](n3nc(-c4ccc(Nc5nc6cccc(Cl)c6o5)cc4)c4c(N)ncnc43)CC2)CC1 |
| 77 | CN1CCN([C@H]2CC[C@@H](n3nc(-c4ccc(Nc5nc6cccc(Cl)c6o5)cc4)c4c(N)ncnc43)CC2)CC1 |
| 49 | CN1CCN([C@H]2CC[C@H](n3nc(-c4ccc(Nc5nc6cccc(Cl)c6o5)c(Cl)c4)c4c(N)ncnc43)CC2)CC1 |
| 72.4 | COCCCN1CCN([C@H]2CC[C@H](n3nc(-c4ccc(Nc5nc6cccc(Cl)c6o5)cc4)c4c(N)ncnc43)CC2)CC1 |
